Assay results from paper PMC3049920 (Journal of immunology (Baltimore, Md. : 1950), 2010).

Legend:
[1] = test system: IFNγ+ cells in mouse splenocytes; assay: Induction of IFNγ+ cells in mouse splenocytes in vitro; assay type: cell-based; conditions: optimal dose 20 µg/ml
How it was run: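 Splenocytes came from female 129 mice, 3–5 weeks old. They were cultured 16 h in RPMI 1640/10% FCS with or without test agent in plates coated with anti-mouse IFNγ antibody. IFNγ+ cells were detected in situ by ELISPOT and counted with an automated reader. Values are mean ± SD of duplicates.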

[2] = test system: IFNγ+ cells in human peripheral blood; assay: Induction of IFNγ+ cells in human peripheral blood in vitro; assay type: cell-based; conditions: 20 µg/ml
How it was run: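 Whole heparinized blood (0.1 ml) from healthy volunteers was incubated with test agent at 37°C for 4 h. RBCs were lysed with hypotonic buffer (10 mM Tris pH 7.4, 10 mM NaCl), and the WBC pellet was washed and resuspended in RPMI 1640/10% FCS. IFNγ+ cells were quantified by human IFNγ ELISPOT (16 h culture). Values are mean ± SD of duplicates.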

B16 melanoma tumors = B16 melanoma tumors in C57BL/6 mice; assay type: in vivo, mouse; conditions: 12 mg, daily, 5 d/wk, s.c.
[3] = test system: cellular phospho-tyrosine proteins in Jurkat cells; assay: Profile of cellular phospho-tyrosine proteins in Jurkat cells; assay type: cell-based, human; conditions: 10 min

| Molecule | maximal increase of IFNγ+ cells [1] | induction of IFNγ+ cells [2] | response of B16 tumors (B16 melanoma tumors) | effect on profile of cellular phospho-tyrosine proteins [3] |
| --- | --- | --- | --- | --- |
| O.O.O.O.O.O.O.O.O.O=C([O-])[C@@H]1[O][Sb](=[O])([O][Sb]2(=[O])[O][C@H]([C@H](O)CO)[C@H](O)[C@H](C(=O)[O-])[O]2)[O][C@H]([C@H](O)CO)[C@@H]1O.[Na+].[Na+].[Na+] (stereo partly shown) [SSG, sodium stibogluconate] | ~ 3 fold | ~ 2 fold | not responsive | – |
| pervanadate [pervanadate (PV)] | – | – | – | marked increases of multiple phosphotyrosine proteins |
